Paper PMC11956031 (RSC Medicinal Chemistry, 2025)

Legend:
[1] = system: NTERA-2 (embryonal) cancer cells; test: MTT cytotoxicity, NTERA-2 cells, 72 h; format: cell-based, human; settings: read-out: IC50 NTERA-2, 72 h incubation
Outline: (§1)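 Cells kept in log phase at 37 °C, 5% CO2, 10% FCS, 2 mM L-glutamine; RPMI-1640 for HCT-15, PSN-1, NTERA-2, 2008 and C13*; DMEM for MDA-MB-231 and HEK293; F-12 HAM's for CHO. C13* selected from 2008 with low-dose cisplatin. 72 h exposure, 0.5% final DMSO. IC50 at 570 nm vs untreated by 4-PL. RF = C13*/2008 IC50; panel average of IC50s.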

[2] = system: MDA-MB-231 (breast) cancer cells; test: MTT cytotoxicity, MDA-MB-231 cells, 72 h; format: cell-based, human; settings: read-out: IC50 MDA-MB-231, 72 h incubation
Outline: as §1

[3] = system: PSN-1 (pancreatic) cancer cells; test: MTT cytotoxicity, PSN-1 cells, 72 h; format: cell-based, human; settings: read-out: IC50 PSN-1, 72 h incubation
Outline: as §1

[4] = system: HCT-15 (colorectal) cancer cells; test: MTT cytotoxicity, HCT-15 cells, 72 h; format: cell-based, human; settings: read-out: IC50 HCT-15, 72 h incubation
Outline: as §1

[5] = system: 2008 (ovarian) cancer cells; test: MTT cytotoxicity, 2008 cells, 72 h; format: cell-based, human; settings: read-out: IC50 2008, 72 h incubation
Outline: as §1

[6] = system: C13* cancer cells (ovarian, resistant to cisplatin); test: MTT cytotoxicity, cisplatin-resistant C13* cells, 72 h; format: cell-based, human
Outline: as §1

[7] = system: human embryonic kidney (HEK-293) cells; test: MTT cytotoxicity, non-tumor HEK-293 cells; format: cell-based; settings: read-out: IC50 HEK-293, 72 h incubation
Outline: as §1

[8] = system: Chinese hamster ovary (CHO) cells; test: MTT cytotoxicity, non-tumor CHO cells; format: cell-based; settings: read-out: IC50 CHO, 72 h incubation
Outline: as §1

[9] = system: 2008 cancer cell spheroids; test: 3D spheroids APH assay, 2008; format: cell-based, human; settings: read-out: IC50 3D spheroids 2008, 72 h incubation
Outline: (§2)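 2.5 × 10^3 2008 or NTERA-2 cells per well grown as spheroids in phenol red-free F-12 HAM's with 10% FCS and 20% methyl cellulose stock. Treated 72 h; DMSO stocks, 0.5% final DMSO; cisplatin from 0.9% NaCl. Viability by modified acid phosphatase assay. IC50 from 405 nm absorbance vs untreated, 4-PL fit.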

[10] = system: NTERA-2 cancer cell spheroids; test: 3D spheroids APH assay, NTERA-2; format: cell-based, human; settings: read-out: IC50 3D spheroids NTERA-2, 72 h incubation
Outline: as §2

For `N.N.[Cl][Pt][Cl]` [Cisplatin, cisplatin], the IC50 [1] was 15 ± 3 µM, the IC50 [2] was 22 ± 4 µM and the IC50 [3] was 12 ± 3 µM. The IC50 [4] was 14 ± 2 µM, the IC50 [5] was 2 ± 1 µM and the “resistance factor (RF)” value ([6]; in brackets, ratio IC50 resistant C13* / sensitive 2008 cells) was 11.7. The IC50 ([6]; read-out: IC50 C13*, 72 h incubation, MTT, cisplatin-resistant cells) was 25 ± 2 µM, the IC50 [7] was 14 ± 3 µM and the IC50 [8] was 29 ± 3 µM. It also gave an IC50 [9] of 13.9 ± 0.8 µM and an IC50 [10] of 50 ± 5 µM.
